ChEMBL document CHEMBL3244142, “Antifungal properties of 2-bromo-3-fluorosuccinic acid esters and related compounds” (1977)
Converted amounts (≈) assume the structure as drawn. The source made the active and inactive calls. The rule behind the calls is not given here.

Assays:
[1] = tested on: Trichophyton mentagrophytes; assay: Antifungal activity against Trichophyton mentagrophytes ATCC 9129 at <100 ug/ml at pH 5.6 after 5 days in presence of 10% beef serum; format: functional, organism-based
Procedure, shortened: (§1)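 Agar-dilution MIC in Sabouraud dextrose agar at pH 5.6 or 7.0, with or without 10% beef serum. Plates were incubated at 28 °C for 5 days. MIC is the lowest concentration (µg/mL) giving 100% inhibition. Steps were 1 µg/mL up to 10, 2 µg/mL from 10–20, and 10 µg/mL from 20–100; 100 µg/mL was the top level, and no inhibition there is scored as >100.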

[2] = tested on: Mucor mucedo; assay: Antifungal activity against Mucor mucedo ATCC 7941 at <100 ug/ml at pH 7 after 20 h in absence of 10% beef serum
[3] = tested on: Aspergillus niger; assay: Antifungal activity against Aspergillus niger ATCC 1004 at <100 ug/ml at pH 7 after 5 days in presence of 10% beef serum; format: functional, organism-based; procedure, shortened: as §1
[4] = tested on: Candida albicans; assay: Antifungal activity against Candida albicans ATCC 10231 at <100 ug/ml at pH 5.6 after 20 h in absence of 10% beef serum
[5] = tested on: Trichophyton mentagrophytes; assay: Antifungal activity against Trichophyton mentagrophytes ATCC 9129 at <100 ug/ml at pH 5.6 after 5 days in absence of 10% beef serum; format: functional, organism-based; procedure, shortened: as §1
[6] = tested on: Aspergillus niger; assay: Antifungal activity against Aspergillus niger ATCC 1004 at <100 ug/ml at pH 5.6 after 5 days in absence of 10% beef serum; format: functional, organism-based; procedure, shortened: as §1
[7] = tested on: Candida albicans; assay: Antifungal activity against Candida albicans ATCC 10231 at <100 ug/ml at pH 7 after 20 h in absence of 10% beef serum
[8] = tested on: Candida albicans; assay: Antifungal activity against Candida albicans ATCC 10231 at <100 ug/ml at pH 5.6 after 20 h in presence of 10% beef serum
[9] = tested on: Aspergillus niger; assay: Antifungal activity against Aspergillus niger ATCC 1004 at <100 ug/ml at pH 7 after 5 days in absence of 10% beef serum; format: functional, organism-based; procedure, shortened: as §1
[10] = tested on: Mucor mucedo; assay: Antifungal activity against Mucor mucedo ATCC 7941 at <100 ug/ml at pH 5.6 after 20 h in absence of 10% beef serum
[11] = tested on: Mucor mucedo; assay: Antifungal activity against Mucor mucedo ATCC 7941 at <100 ug/ml at pH 5.6 after 20 h in presence of 10% beef serum
[12] = tested on: Aspergillus niger; assay: Antifungal activity against Aspergillus niger ATCC 1004 at <100 ug/ml at pH 5.6 after 5 days in presence of 10% beef serum; format: functional, organism-based; procedure, shortened: as §1
[13] = tested on: Mucor mucedo; assay: Antifungal activity against Mucor mucedo ATCC 7941 at <100 ug/ml at pH 7 after 20 h in presence of 10% beef serum
[14] = tested on: Candida albicans; assay: Antifungal activity against Candida albicans ATCC 10231 at <100 ug/ml at pH 7 after 20 h in presence of 10% beef serum
[15] = tested on: Trichophyton mentagrophytes; assay: Antifungal activity against Trichophyton mentagrophytes ATCC 9129 at <100 ug/ml at pH 7 after 5 days in absence of 10% beef serum; format: functional, organism-based; procedure, shortened: as §1
[16] = tested on: Trichophyton mentagrophytes; assay: Antifungal activity against Trichophyton mentagrophytes ATCC 9129 at <100 ug/ml at pH 7 after 5 days in presence of 10% beef serum; format: functional, organism-based; procedure, shortened: as §1
[17] = tested on: Mucor mucedo; assay: Antifungal activity against Mucor mucedo ATCC 7941 at pH 5.6 after 20 h in absence of 10% beef serum; conditions: ATCC 7941, 20 h
[18] = tested on: Mucor mucedo; assay: Antifungal activity against Mucor mucedo ATCC 7941 at pH 5.6 after 20 h in presence of 10% beef serum; conditions: ATCC 7941, 20 h
[19] = tested on: Trichophyton mentagrophytes; assay: Antifungal activity against Trichophyton mentagrophytes ATCC 9129 at pH 5.6 after 5 days in absence of 10% beef serum; format: functional; conditions: Trichophyton mentagrophytes, ATCC 9129, 120 h; read-out: MIC; procedure, shortened: as §1
[20] = tested on: Mucor mucedo; assay: Antifungal activity against Mucor mucedo ATCC 7941 at pH 7 after 20 h in absence of 10% beef serum; conditions: ATCC 7941, 20 h
[21] = tested on: Aspergillus niger; assay: Antifungal activity against Aspergillus niger ATCC 1004 at pH 5.6 after 5 days in presence of 10% beef serum; format: functional; conditions: Aspergillus niger, ATCC 1004, 120 h; read-out: MIC; procedure, shortened: as §1
[22] = tested on: Candida albicans; assay: Antifungal activity against Candida albicans ATCC 10231 at pH 7 after 20 h in presence of 10% beef serum; conditions: ATCC 10231, 20 h
[23] = tested on: Aspergillus niger; assay: Antifungal activity against Aspergillus niger ATCC 1004 at pH 7 after 5 days in presence of 10% beef serum; format: functional; conditions: Aspergillus niger, ATCC 1004, 120 h; read-out: MIC; procedure, shortened: as §1
[24] = tested on: Candida albicans; assay: Antifungal activity against Candida albicans ATCC 10231 at pH 5.6 after 20 h in presence of 10% beef serum; conditions: ATCC 10231, 20 h
[25] = tested on: Candida albicans; assay: Antifungal activity against Candida albicans ATCC 10231 at pH 5.6 after 20 h in absence of 10% beef serum; conditions: ATCC 10231, 20 h
[26] = tested on: Candida albicans; assay: Antifungal activity against Candida albicans ATCC 10231 at pH 7 after 20 h in absence of 10% beef serum; conditions: ATCC 10231, 20 h
[27] = tested on: Aspergillus niger; assay: Antifungal activity against Aspergillus niger ATCC 1004 at pH 5.6 after 5 days in absence of 10% beef serum; format: functional; conditions: Aspergillus niger, ATCC 1004, 120 h; read-out: MIC; procedure, shortened: as §1
[28] = tested on: Aspergillus niger; assay: Antifungal activity against Aspergillus niger ATCC 1004 at pH 7 after 5 days in absence of 10% beef serum; format: functional; conditions: Aspergillus niger, ATCC 1004, 120 h; read-out: MIC; procedure, shortened: as §1
[29] = tested on: Trichophyton mentagrophytes; assay: Antifungal activity against Trichophyton mentagrophytes ATCC 9129 at pH 7 after 5 days in presence of 10% beef serum; format: functional; conditions: Trichophyton mentagrophytes, ATCC 9129, 120 h; read-out: MIC; procedure, shortened: as §1
[30] = tested on: Trichophyton mentagrophytes; assay: Antifungal activity against Trichophyton mentagrophytes ATCC 9129 at pH 7 after 5 days in absence of 10% beef serum; format: functional; conditions: Trichophyton mentagrophytes, ATCC 9129, 120 h; read-out: MIC; procedure, shortened: as §1
[31] = tested on: Mucor mucedo; assay: Antifungal activity against Mucor mucedo ATCC 7941 at pH 7 after 20 h in presence of 10% beef serum; conditions: ATCC 7941, 20 h
[32] = tested on: Trichophyton mentagrophytes; assay: Antifungal activity against Trichophyton mentagrophytes ATCC 9129 at pH 5.6 after 5 days in presence of 10% beef serum; format: functional; conditions: Trichophyton mentagrophytes, ATCC 9129, 120 h; read-out: MIC; procedure, shortened: as §1

SMILES	inhibition [1]	inhibition [2]	inhibition [3]	inhibition [4]	inhibition [5]	inhibition [6]	inhibition [7]	inhibition [8]	inhibition [9]	inhibition [10]	inhibition [11]	inhibition [12]	inhibition [13]	inhibition [14]	inhibition [15]	inhibition [16]	MIC [17] [µg/mL]	MIC [18] [µg/mL]	MIC [19] [µg/mL]	MIC [20] [µg/mL]	also measured
O=c1[nH]cc(F)c(=O)[nH]1	inactive	inactive	inactive	inactive	inactive	inactive	inactive	inactive	inactive	inactive	inactive	inactive	inactive	inactive	inactive	inactive					
COC(=O)/C=C/CC(=O)OC	inactive	inactive	inactive	inactive	inactive	inactive	inactive	inactive	inactive	inactive	inactive	inactive	inactive	inactive	inactive	inactive					
COC(=O)C#CC(=O)OC	inactive		inactive	inactive		inactive	inactive	inactive	inactive			inactive	inactive	inactive	inactive	inactive	8 (≈ 56.3 µM)	30	40 (≈ 281 µM)	70 (≈ 493 µM)	
CCCCCCOC(=O)[C@H](F)[C@@H](Br)C(=O)OCCCCCC (relative stereo)	inactive	inactive	inactive	inactive	inactive	inactive	inactive	inactive	inactive	inactive	inactive	inactive	inactive	inactive	inactive	inactive					
Nc1nc(=O)[nH]cc1F [FLUCYTOSINE]	inactive	inactive			inactive					inactive	inactive		inactive		inactive	inactive					MIC [21]: 8 µg/mL; MIC [22]: 14 µg/mL; MIC [23]: 10 µg/mL; MIC [24]: 14 µg/mL; MIC [25]: 9 µg/mL (≈ 69.7 µM); MIC [26]: 9 µg/mL (≈ 69.7 µM); MIC [27]: 9 µg/mL (≈ 69.7 µM); MIC [28]: 7 µg/mL (≈ 54.2 µM)
CCOC(=O)[C@@H](F)[C@@H](Br)C(=O)OCC (relative stereo)																	4 (≈ 14.8 µM)	5	2 (≈ 7.38 µM)	6 (≈ 22.1 µM)	MIC [29]: 6 µg/mL; MIC [21]: 12 µg/mL; MIC [22]: 16 µg/mL; MIC [23]: 40 µg/mL; MIC [24]: 6 µg/mL; MIC [30]: 3 µg/mL (≈ 11.1 µM); MIC [31]: 7 µg/mL; MIC [25]: 4 µg/mL (≈ 14.8 µM); MIC [26]: 12 µg/mL (≈ 44.3 µM); MIC [27]: 12 µg/mL (≈ 44.3 µM); MIC [32]: 5 µg/mL; MIC [28]: 30 µg/mL (≈ 111 µM)
